Active and inactive are the calls of the source. No cut-off for these calls is given here.
Columns and labels:
L1210 [1] = assay: Antitumor activity against L1210 cells; Inactive; type: functional, cell-based; settings: Mus musculus
Human alphaherpesvirus 1 [2] = assay: In vitro antiviral activity against herpes simplex virus/1(HSV/1) expressed as viral rating (VR); Inactive; type: functional, organism-based
Summary of the method: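 Tested in vitro in KB cells infected with HSV type 1 at 1000 to 1 μg/mL. Plates were incubated 72 h at 37 °C, and inhibition of viral cytopathic effect was scored as a virus rating (VR). VR ≥ 0.5 was taken as moderate to definite activity. Ribavirin and acyclovir served as controls.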

P388 = assay: Antitumor activity against leukemia P388 cells; Inactive; type: functional, cell-based; settings: Mus musculus
L1210 [3] = assay: Antitumor activity against L1210 cells; type: functional, cell-based; settings: Mus musculus
L1210 [4] = assay: Inhibition of RNA, DNA, and protein synthesis in L1210 cells at 8*10e-7 M.
HeLa = assay: Antitumor activity against HeLa cells; type: functional, cell-based; settings: Homo sapiens
Human alphaherpesvirus 1 [5] = assay: In vitro antiviral activity against herpes simplex virus/1(HSV/1) expressed as viral rating (VR); type: functional
Summary of the method: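 Antiviral assay in KB cells against HSV type 1 over 1000 to 1 μg/mL. Inhibition of viral cytopathic effect was read after 72 h at 37 °C and scored as virus rating (VR). VR ≥ 0.5 was taken as moderate to definite activity. Ribavirin and acyclovir served as controls.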

Structure (SMILES)	Activity (L1210 [1])	Activity (P388)	VR (Human alphaherpesvirus 1 [5])	other results
O=c1[nH]oc(=O)[nH]1	inactive	inactive		VR (Human alphaherpesvirus 1 [2]): inactive
O=c1[nH]c(=O)n([C@H]2C[C@H](O)[C@@H](CO)O2)o1	inactive	inactive		VR (Human alphaherpesvirus 1 [2]): inactive
CC(=O)O[C@H]1C[C@H](c2coc(=O)[nH]c2=O)O[C@@H]1CO	inactive	inactive		
O=c1[nH]c(=O)c([C@@H]2O[C@H](CO)[C@@H](O)[C@H]2O)co1				IC50 (L1210 [3]): 300 nM; Inhibition (L1210 [4]): 5%; IC50 (HeLa): 500 nM
C[C@H]1OC(c2coc(=O)[nH]c2=O)[C@H](O)[C@@H]1O (some centres not stated)	inactive	inactive		
NC(=O)c1ncn([C@@H]2O[C@H](CO)[C@@H](O)[C@H]2O)n1 [RIBAVIRIN]			1.2	
O=c1nc2c(co1)[C@@H]1O[C@H](CO)[C@@H](O)[C@@H]1O2	inactive	inactive		
O=c1[nH]c(=O)n(C2O[C@H](CO)[C@@H](O)[C@H]2O)o1 (some centres not stated)	inactive	inactive	0.65	
O=c1[nH]c(=O)c([C@@H]2O[C@H](COP(=O)(O)O)[C@@H](O)[C@H]2O)co1	inactive	inactive		
Nc1nc2c(ncn2COCCO)c(=O)[nH]1 [ACYCLOVIR]			1.4	
